pIC50: −log10 of the molar value. Blank lines part the entries; values can stand above or below the molecule they belong to.
Columns and labels:
Type in all cases: functional
Mus musculus [1] = test: Antitumor activity against L1210 leukemia in mice (Percent increase in life span.) at the dose of 230 mg/kg
Summary of the method: (§1)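 Male B6D2F1J mice, groups of 5–9, inoculated ip with 10^5 L1210 cells on day 0. Dosing starts day 1 on a qd×5 or q4d(2,6) schedule. Vehicles are sterile water, pH 7.4 0.05 M potassium phosphate buffer, or 0.4% Tween 80/0.5% CMC/0.9% benzyl alcohol/0.9% saline. %ILS = (T/C − 1)×100 from median survival. Weights taken days 1 and 7.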

Mus musculus [2] = test: Antitumor activity against L1210 leukemia in mice (Average 7-day weight change) at the dose of 115 mg/kg
Summary of the method: (§2)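 Male B6D2F1J mice, groups of five to nine, inoculated ip with 10^5 L1210 cells on day 0. Drug treatment started day 1 on qd×5 or q4d(2,6) schedule. Vehicles: ara-C in sterile water; the n-butyl phosphate ester in 0.05 M pH 7.4 potassium phosphate buffer; others as suspensions in 0.4% Tween 80/0.5% low-density CMC/0.9% benzyl alcohol/0.9% saline. Mice weighed days 1 and 7; 7-day weight change given as g/mouse and %.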

Mus musculus [3] = test: Antitumor activity against L1210 leukemia in mice (Average 7-day weight change) at the dose of 230 mg/kg; summary of the method: as §2
Mus musculus [4] = test: Antitumor activity against L1210 leukemia in mice (Average weight per mouse on day 1.) at the dose of 230 mg/kg
Summary of the method: (§3)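 Male B6D2F1J mice (5–9 per group) received 10^5 L1210 cells i.p. on day 0 and drug from day 1, given qd×5 or q4d(2,6). Vehicles were sterile water, 0.05 M potassium phosphate pH 7.4, or 0.4% Tween 80/0.5% CMC/0.9% benzyl alcohol/0.9% saline. Read-out is average body weight per mouse (g) on day 1.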

Mus musculus [5] = test: Antitumor activity against L1210 leukemia in mice (Average 7-day weight change) at the dose of 460 mg/kg; summary of the method: as §2
Mus musculus [6] = test: Antitumor activity against L1210 leukemia in mice (Average 7-day weight change (%)) at the dose of 230 mg/kg; summary of the method: as §2
Mus musculus [7] = test: Antitumor activity against L1210 leukemia in mice (Percent increase in life span.) at the dose of 115 mg/kg; summary of the method: as §1
Mus musculus [8] = test: Antitumor activity against L1210 leukemia in mice (Average 7-day weight change (%)) at the dose of 115 mg/kg; summary of the method: as §2
Mus musculus [9] = test: Antitumor activity against L1210 leukemia in mice (Average weight per mouse on day 1.) at the dose of 460 mg/kg; summary of the method: as §3
Mus musculus [10] = test: Antitumor activity against L1210 leukemia in mice (Average 7-day weight change (%)) at the dose of 460 mg/kg; summary of the method: as §2
Mus musculus [11] = test: Antitumor activity against L1210 leukemia in mice (Average weight per mouse on day 1.) at the dose of 115 mg/kg; summary of the method: as §3
Mus musculus [12] = test: Antitumor activity against L1210 leukemia in mice (Percent increase in life span.) at the dose of 460 mg/kg (mice surviving 20 or more days); summary of the method: as §1
L1210 = test: Growth inhibition of cultured L1210 mouse leukemia cells was determined; conditions: read-out: ID50 (the source's name)
Summary of the method: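 L1210 mouse leukemia cells in suspension in Eagle's MEM with 15% whole (non-dialyzed, non-heat-inactivated) fetal calf serum, antibiotics and 0.05 mM 2-mercaptoethanol, 37 °C, 5% CO2. Drugs in pH 7.4 phosphate buffer or Me2SO, generally 10^-7 to 10^-3 M. Coulter cell counts at 48 h; ID50 relative to untreated controls from dose–response curves, triplicate.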

Mus musculus [13] = test: Antitumor activity against L1210 leukemia in mice (Percent increase in life span.) at the dose of 267 mg/kg (mice surviving 20 or more days); summary of the method: as §1
Mus musculus [14] = test: Antitumor activity against L1210 leukemia in mice (Percent increase in life span.) at the dose of 113 mg/kg; summary of the method: as §1
Mus musculus [15] = test: Antitumor activity against L1210 leukemia in mice (Average 7-day weight change (%)) at the dose of 113 mg/kg; conditions: dose 133 mg/kg; in the assay text read “133 mg/kg” for “113 mg/kg”; summary of the method: as §2
Mus musculus [16] = test: Antitumor activity against L1210 leukemia in mice (Percent increase in life span.) at the dose of 200 mg/kg (mice surviving 20 or more days); summary of the method: as §1
Mus musculus [17] = test: Antitumor activity against L1210 leukemia in mice (Average 7-day weight change) at the dose of 267 mg/kg; summary of the method: as §2
Mus musculus [18] = test: Antitumor activity against L1210 leukemia in mice (Average weight per mouse on day 1.) at the dose of 113 mg/kg; summary of the method: as §3
Mus musculus [19] = test: Antitumor activity against L1210 leukemia in mice (Average weight per mouse on day 1.) at the dose of 267 mg/kg; summary of the method: as §3
Mus musculus [20] = test: Antitumor activity against L1210 leukemia in mice (Average 7-day weight change) at the dose of 200 mg/kg; summary of the method: as §2
Mus musculus [21] = test: Antitumor activity against L1210 leukemia in mice (Average 7-day weight change) at the dose of 113 mg/kg; summary of the method: as §2
Mus musculus [22] = test: Antitumor activity against L1210 leukemia in mice (Average 7-day weight change (%)) at the dose of 200 mg/kg; summary of the method: as §2
Mus musculus [23] = test: Antitumor activity against L1210 leukemia in mice (Average 7-day weight change (%)) at the dose of 267 mg/kg; summary of the method: as §2
Mus musculus [24] = test: Antitumor activity against L1210 leukemia in mice (Average weight per mouse on day 1.) at the dose of 200 mg/kg; summary of the method: as §3
B16 = test: Growth inhibition of B16 mouse melanoma cells in culture was determined; conditions: read-out: ID50 (the source's name)
Summary of the method: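 B16 mouse melanoma monolayers in McCoy's 5A with 10% whole fetal calf serum, streptomycin and penicillin, 37 °C, 5% CO2. Drugs were dissolved in 0.05 M pH 7.4 potassium phosphate buffer or Me2SO and dosed at regularly spaced concentrations, generally 10^-7 to 10^-3 M. Cells were counted after 48 h; ID50 versus untreated controls was read from dose–response curves, triplicate.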

Mus musculus [25] = test: Antitumor activity against L1210 leukemia in mice (Average weight per mouse on day 1.) at the dose of 260 mg/kg; summary of the method: as §3
Mus musculus [26] = test: Antitumor activity against L1210 leukemia in mice (Average 7-day weight change) at the dose of 390 mg/kg; summary of the method: as §2
Mus musculus [27] = test: Antitumor activity against L1210 leukemia in mice (Percent increase in life span.) at the dose of 260 mg/kg; summary of the method: as §1
Mus musculus [28] = test: Antitumor activity against L1210 leukemia in mice (Percent increase in life span.) at the dose of 130 mg/kg; summary of the method: as §1
Mus musculus [29] = test: Antitumor activity against L1210 leukemia in mice (Percent increase in life span.) at the dose of 390 mg/kg; summary of the method: as §1
Mus musculus [30] = test: Antitumor activity against L1210 leukemia in mice (Average 7-day weight change (%)) at the dose of 130 mg/kg; summary of the method: as §2
Mus musculus [31] = test: Antitumor activity against L1210 leukemia in mice (Average 7-day weight change (%)) at the dose of 390 mg/kg; summary of the method: as §2
Mus musculus [32] = test: Antitumor activity against L1210 leukemia in mice (Average weight per mouse on day 1.) at the dose of 390 mg/kg; summary of the method: as §3
Mus musculus [33] = test: Antitumor activity against L1210 leukemia in mice (Average weight per mouse on day 1.) at the dose of 130 mg/kg; summary of the method: as §3
Mus musculus [34] = test: Antitumor activity against L1210 leukemia in mice (Average 7-day weight change) at the dose of 130 mg/kg; summary of the method: as §2
Mus musculus [35] = test: Antitumor activity against L1210 leukemia in mice (Average 7-day weight change (%)) at the dose of 260 mg/kg; summary of the method: as §2
Mus musculus [36] = test: Antitumor activity against L1210 leukemia in mice (Average 7-day weight change) at the dose of 260 mg/kg; summary of the method: as §2

Compound: CCCCCCCCCCCCCCCC(=O)O[C@H]1[C@@H]2Oc3nc(=N)ccn3[C@@H]2O[C@@H]1COP(=O)(O)OCCCCCC
- ILS at 230 mg/kg (Mus musculus [1]): 37%
- Weight change (Mus musculus [2]): 2 g mouse-1
- Weight change (Mus musculus [3]): 1.8 g mouse-1
- Average weight (Mus musculus [4]): 22.2 g mouse-1
- Weight change (Mus musculus [5]): 2.8 g mouse-1
- Weight change (Mus musculus [6]): 8%
- ILS at 115 mg/kg (Mus musculus [7]): 25%
- Weight change (Mus musculus [8]): 10%
- Average weight (Mus musculus [9]): 19.8 g mouse-1
- Weight change (Mus musculus [10]): 14%
- Average weight (Mus musculus [11]): 20.6 g mouse-1
- ILS at 460 mg/kg (Mus musculus [12]): 75%

Compound: CCCCCCCCCCCCCCCC(=O)O[C@H]1[C@@H]2Oc3nc(=N)ccn3[C@@H]2O[C@@H]1COP(=O)(O)OCCOCC
- ILS at 267 mg/kg (Mus musculus [13]): 150%
- ILS at 113 mg/kg (Mus musculus [14]): 112%
- Weight change (Mus musculus [15]): -11%
- ILS at 200 mg/kg (Mus musculus [16]): 137%
- Weight change (Mus musculus [17]): -3.6 g mouse-1
- Average weight (Mus musculus [18]): 24 g mouse-1
- Average weight (Mus musculus [19]): 24 g mouse-1
- Weight change (Mus musculus [20]): -4 g mouse-1
- Weight change (Mus musculus [21]): -2.6 g mouse-1
- Weight change (Mus musculus [22]): -16%
- Weight change (Mus musculus [23]): -16%
- Average weight (Mus musculus [24]): 24.4 g mouse-1

Compound: CCCCCCCCOP(=O)(O)OC[C@H]1O[C@@H](n2ccc(N)nc2=O)[C@@H](O)[C@@H]1O
- pIC50 (L1210): 4.96
- pIC50 (B16): 3.44

Compound: CCCCCCCCCCCCCCCC(=O)O[C@H]1[C@@H]2Oc3nc(=N)ccn3[C@@H]2O[C@@H]1COP(=O)(O)OCCCC
- Average weight (Mus musculus [25]): 22.8 g mouse-1
- Weight change (Mus musculus [26]): -1.6 g mouse-1
- ILS at 260 mg/kg (Mus musculus [27]): 62%
- ILS at 130 mg/kg (Mus musculus [28]): 62%
- ILS at 390 mg/kg (Mus musculus [29]): 74%
- Weight change (Mus musculus [30]): 4%
- Weight change (Mus musculus [31]): -7%
- Average weight (Mus musculus [32]): 24.5 g mouse-1
- Average weight (Mus musculus [33]): 23 g mouse-1
- Weight change (Mus musculus [34]): 0.9 g mouse-1
- Weight change (Mus musculus [35]): 4%
- Weight change (Mus musculus [36]): 0.9 g mouse-1

Compound: Nc1ccn([C@@H]2O[C@H](COP(=O)(O)OCC(O)COCc3ccccc3)[C@@H](O)[C@@H]2O)c(=O)n1 (stereo partly drawn)
- pIC50 (L1210): 6.00
- pIC50 (B16): 4.60

Compound: CCCCCCCCCCCCCCCCOP(=O)(O)OC[C@H]1O[C@@H](n2ccc(N)nc2=O)[C@@H](O)[C@@H]1O
- pIC50 (L1210): 4.96

Next, values leading:

- pIC50 (L1210): 5.11
Compound: CCCCCCOP(=O)(O)OC[C@H]1O[C@@H](n2ccc(N)nc2=O)[C@@H](O)[C@@H]1O

- pIC50 (L1210): 6.19
- pIC50 (B16): 4.59
Compound: Nc1ccn([C@@H]2O[C@H](COP(=O)(O)OCC(O)CO)[C@@H](O)[C@@H]2O)c(=O)n1 (stereo partly drawn)

- pIC50 (L1210): 5.40
- pIC50 (B16): 4.15
Compound: CCOP(=O)(O)OC[C@H]1O[C@@H](n2ccc(N)nc2=O)[C@@H](O)[C@@H]1O

- pIC50 (L1210): 6.46
- pIC50 (B16): 5.82
Compound: Nc1ccn([C@@H]2O[C@H](COP(=O)(O)O)[C@@H](O)[C@H]2O)c(=O)n1

Reference: ChEMBL document CHEMBL1122008, “Lipophilic 5'-(alkyl phosphate) esters of 1-beta-D-arabinofuranosylcytosine and its N4-acyl and 2,2'-anhydro-3'-O-acyl derivatives as potential prodrugs” (1982)
